Assay results as given in article PMC8320079 (ACS Omega, 2021).
“And” between values parts separate entries of the source, which are not always exact repeats. Equal values may be shown once.

Assays:
[1] = tested on: Dalton's lymphoma (DL) cells; assay: MTT-based cell viability assay, DL cells; settings: for IC50: DL cells, MTT, 24 h, mean ± S.D.; for SI PBMC/DL: selectivity index IC50 (PBMC)/IC50 (DL)
In short: (§1)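 Test compound dilutions in PBS (pH 7.4), 0 and 0.01–100 μM, applied for 24 h. DL cells were grown in RPMI-1640 with 10% FBS and antibiotics at 37 °C, 5% CO2, and subcultured at 80% confluency. Formazan was read at 570 nm. IC50 came from a four-parameter nonlinear fit of % cytotoxicity versus log concentration. Cisplatin reference; mean ± S.D., n = 3. SI = IC50(PBMC)/IC50(DL or EAC); PBMCs were tested at 0.01–400 μM.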

[2] = tested on: peripheral blood mononuclear cells (PBMCs); assay: MTT-based cell viability assay, normal cells; settings: for IC50: PBMCs (normal cells), 24 h, mean ± S.D.
In short: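 Nontumorigenic PBMCs were exposed 24 h to test compound at 0 and 0.01–400 μM in PBS (pH 7.4), using the same culture and dosing conditions as the tumour lines. MTT formazan was read at 570 nm. Percent cytotoxicity was plotted against log concentration, and IC50 taken from a nonlinear fit (bottom and top asymptotes, centre, Hill slope). Cisplatin reference; mean ± S.D.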

[3] = tested on: Ehrlich ascites carcinoma (EAC) cells; assay: MTT-based cell viability assay, EAC cells; settings: for IC50: EAC cells, MTT, 24 h, mean ± S.D.; for SI PBMC/EAC: selectivity index IC50 (PBMC)/IC50 (EAC)
In short: as §1

[4] = Solubility noted as property of the isolated complex; assay type: physicochemical; settings: qualitative
[5] = DMSO-d6 stability study by 31P{1H} and 1H NMR; assay type: physicochemical; settings: for stability over time in DMSO-d6: 31P{1H} and 1H NMR at time intervals over 6 h
EAC cell line = assay: Apoptosis, AO/EB dual staining, EAC cells; assay type: cell-based; settings: 24 h
In short: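 Cells (1 × 10^6) exposed 24 h to test compound at 0.01, 0.1, 0.5, 1, 5 and 10 μM; washed twice with PBS (pH 7.4); stained 5 min in a dark cold room with acridine orange and ethidium bromide, 100 μg/mL each in PBS. Fluorescence microscopy in three replicates, about 1000 cells counted per group; orange/red nuclei scored as apoptotic (%). Cisplatin reference; mean ± S.D., n = 3, one-way ANOVA.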

DL cell line = assay: Apoptosis, AO/EB dual staining, DL cells; assay type: cell-based; settings: 24 h

Compound	IC50 [1] [µM]	SI PBMC/DL [1]	IC50 [2] [µM]	IC50 [3] [µM]	SI PBMC/EAC [3]	solubility in DMSO [4]	stability over time in DMSO-d6 [5]	stability in DMSO (properties line of the synthesis) [5]	apoptosis-inducing ability (EAC cell line)	apoptosis-inducing ability (DL cell line)	cytotoxicity in normal cells, in words ([2]; PBMCs)
N.N.[Cl][Pt][Cl] [cisplatin, reference compound]	0.19 ± 0.07	79.2 and 79.15	15.04 ± 0.05	0.37 ± 0.1	40.64						
[OsCl(η^6-p-cymene)(PPh3)(SnCl3)] [Compound 11]	63.7 ± 1.3	6.72		87.3 ± 1.6	4.90	soluble in DMSO					
Cc1ccc(C(C)C)cc1.[Cl][Os-]([Cl])[P+](c1ccccc1)(c1ccccc1)c1ccccc1 [Compound 3, [OsCl2(η^6-p-cymene)(PPh3)]]		1.33	149.9 ± 1.2		1.22						
Cc1ccc(C(C)C)cc1.[Cl][Os-]1[P+](c2ccccc2)(c2ccccc2)C[P+]1(c1ccccc1)c1ccccc1.[Cl][Sn-]([Cl])[Cl] [Compound 10, [OsCl(η^6-p-cymene)(κ^2-dppm)]^+SnCl3^–]	15.8 ± 0.05	9.18	145 ± 1.8	21.4 ± 0.57	6.78	readily soluble	stable in DMSO-d6 for as long as 6 h	stable in DMSO			
Cc1ccc(C(C)C)cc1.[Cl][Ge-]([Cl])[Cl].[Cl][Os-]1[P+](c2ccccc2)(c2ccccc2)C[P+]1(c1ccccc1)c1ccccc1 [Compound 8, [OsCl(η^6-p-cymene)(κ^2-dppm)]^+GeCl3^–]	8.3 ± 0.05	19.42	161 ± 2.8	18.2 ± 0.05	8.86	sparingly soluble	some decomposition of the complex occurs	somewhat stable in DMSO	inducing apoptotic cell death	stronger apoptosis-inducing ability than the rest of the tested compounds	negligible cytotoxicity
[OsCl(η^6-p-cymene)(PPh3)(GeCl3)] [Compound 7]	93 ± 2.8	4.28	397.6 ± 3.5		3.83	sparingly soluble	somewhat less stable in DMSO-d6	unstable in DMSO			
